Active and inactive are the calls of the source. The rule behind the calls is not given here.
How the values were obtained:
SOS1-KRAS = SOS1-KRAS (Homo sapiens, UniProt Q07889); test: Inhibition of SOS1/KRAS G12C mutant (unknown origin) protein-protein interaction incubated for 2 hrs by HTRF analysis; type: protein-complex assay
[1] = Inhibition of ERK phosphorylation in human PC-9 cells incubated for 1 hr by HTRF analysis; type: cell-based; conditions: PC-9, 1 h
NCI-H358 [2] = test: Antitumor activity against human NCI-H358 cells harboring KRAS G12C mutant xenografted in BALB/c mouse assessed as reduction in ERK phosphorylation at 50 mg/kg, po measured after 28 days; type: functional, organism-based; conditions: time 28.0 day
NCI-H358 [3] = test: Antiproliferative activity against human NCI-H358 cells harboring KRAS G12C mutant assessed as inhibition of cell proliferation incubated for 5 days by celltiter-glo 3D assay; type: functional, cell-based; conditions: NCI-H358, 120 h
NCI-H358 [4] = test: Antitumor activity against human NCI-H358 cells harboring KRAS G12C mutant xenografted in BALB/c mouse assessed as tumor growth inhibition at 50 mg/kg, po measured after 28 days; type: functional; conditions: NCI-H358, 672 h, time 28 day, read-out: TGI
Outline: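 Subcutaneous NCI-H358 (KRAS G12C) xenograft mice given the drug orally. Efficacy is expressed as tumour growth inhibition (TGI), shown as mean ± SEM and compared with the vehicle group on day 28 (P < 0.05). Tumour p-ERK and plasma drug levels were measured 2 and 24 h after treatment.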

[5] = Toxicity against BALB/c mouse xenografted with human NCI-H358 cells harboring KRAS G12C mutant assessed as body weight loss at 50 mg/kg, po measured after 28 days; type: organism-based; conditions: in vivo, 672 h, time 28 day
[6] = Elimination half life in ICR mouse at 1 mg/kg, iv measured upto 24 hrs by LCMS analysis; type: ADME, organism-based; conditions: in vivo, read-out: beta t1/2 (converted)
Outline: (§1)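 Mice were dosed once orally at 5 mg/kg or intravenously at 1 mg/kg, both in solution in 5% DMSO + 95% (20% HP-β-CD). Cmax is the highest observed plasma concentration, AUC the area under the plasma concentration–time curve, and F the bioavailability. CL is reported as elimination rate and t1/2 as elimination half-life.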

[7] = AUC in ICR mouse at 5 mg/kg, po measured upto 24 hrs by LCMS analysis; type: ADME, organism-based; conditions: in vivo; outline: as §1
[8] = Cmax in ICR mouse at 5 mg/kg, po measured upto 24 hrs by LCMS analysis; type: ADME, organism-based; conditions: in vivo; outline: as §1
[9] = Clearance in ICR mouse at 1 mg/kg, iv measured upto 24 hrs by LCMS analysis; type: ADME, organism-based; conditions: in vivo; outline: as §1
[10] = Oral bioavailability in ICR mouse at 5 mg/kg measured upto 24 hrs by LCMS analysis; type: ADME, organism-based; conditions: in vivo; outline: as §1
Cytochrome P450 2C19 = Cytochrome P450 2C19 (Homo sapiens, UniProt P33261); test: Inhibition of CYP2C19 in human liver microsomes incubated for 5 mins by LC-MS/MS analysis; type: ADME, Microsome
[11] = Plasma protein binding in human assessed as unbound fraction incubated for 4 hrs by LC-MS/MS analysis; type: ADME, cell-free
[12] = Drug concentration in mouse plasma at 50 mg/kg, po measured for 8 hrs; type: ADME, organism-based; conditions: in vivo
Outline: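 Mice received a single 50 mg/kg dose, and the unbound drug concentration in plasma was followed over time.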

[13] = target: Voltage-gated inwardly rectifying potassium channel KCNH2 (Homo sapiens, UniProt Q12809); test: Inhibition of hERG transfected in HEK293 cells by whole-cell manual patch clamp assay; type: toxicity, cell-based
[14] = Plasma protein binding in dog assessed as unbound fraction incubated for 4 hrs by LC-MS/MS analysis; type: ADME, cell-free, Canis lupus familiaris
Cytochrome P450 2C9 = Cytochrome P450 2C9 (Homo sapiens, UniProt P11712); test: Inhibition of CYP2C9 in human liver microsomes incubated for 5 mins by LC-MS/MS analysis; type: ADME, Microsome
Cytochrome P450 3A4 = Cytochrome P450 3A4 (Homo sapiens, UniProt P08684); test: Inhibition of CYP3A4 in human liver microsomes incubated for 5 mins by LC-MS/MS analysis; type: ADME, Microsome
Cytochrome P450 2D6 = Cytochrome P450 2D6 (Homo sapiens, UniProt P10635); test: Inhibition of CYP2D6 in human liver microsomes incubated for 5 mins by LC-MS/MS analysis; type: ADME, Microsome
[15] = Plasma protein binding in rat assessed as unbound fraction incubated for 4 hrs by LC-MS/MS analysis; type: ADME, cell-free
NCI-H358 [16] = test: Antitumor activity against human NCI-H358 cells harboring KRAS G12C mutant xenografted in BALB/c mouse assessed as reduction in ERK phosphorylation at 50 mg/kg, po measured for 2 to 24 hrs; type: functional, organism-based; conditions: time 2-24 hrs
Outline: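 Tumor samples from NCI-H358 xenograft mice were assayed for p-ERK levels at 2 and 24 h after drug treatment. Plasma drug concentrations were measured at the same time points. Data are given as mean ± SEM.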

Cytochrome P450 1A2 = target: T1, Cytochrome P450 1A2 (Homo sapiens, UniProt P05177); test: Inhibition of CYP1A2 in human liver microsomes incubated for 5 mins by LC-MS/MS analysis; type: ADME, Microsome
T1 sequence (P05177 whole entry): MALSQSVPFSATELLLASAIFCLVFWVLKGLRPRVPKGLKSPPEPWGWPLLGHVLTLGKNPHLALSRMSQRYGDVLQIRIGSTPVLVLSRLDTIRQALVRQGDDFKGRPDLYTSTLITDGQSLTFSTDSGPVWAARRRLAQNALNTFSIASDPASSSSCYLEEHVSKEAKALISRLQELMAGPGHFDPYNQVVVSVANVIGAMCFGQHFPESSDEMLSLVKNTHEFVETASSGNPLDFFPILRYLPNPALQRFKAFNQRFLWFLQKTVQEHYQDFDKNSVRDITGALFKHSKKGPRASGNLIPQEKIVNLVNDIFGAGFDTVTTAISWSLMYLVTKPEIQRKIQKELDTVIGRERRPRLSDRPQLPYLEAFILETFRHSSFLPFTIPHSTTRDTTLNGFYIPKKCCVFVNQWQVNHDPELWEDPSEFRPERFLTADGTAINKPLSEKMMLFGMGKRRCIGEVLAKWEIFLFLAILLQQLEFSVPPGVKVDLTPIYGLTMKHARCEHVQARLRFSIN

[17] = Plasma protein binding in mouse assessed as unbound fraction incubated for 4 hrs by LC-MS/MS analysis; type: ADME, cell-free

SOS1-KRAS, sequence (Q07889 whole entry, looked up, stated change not applied): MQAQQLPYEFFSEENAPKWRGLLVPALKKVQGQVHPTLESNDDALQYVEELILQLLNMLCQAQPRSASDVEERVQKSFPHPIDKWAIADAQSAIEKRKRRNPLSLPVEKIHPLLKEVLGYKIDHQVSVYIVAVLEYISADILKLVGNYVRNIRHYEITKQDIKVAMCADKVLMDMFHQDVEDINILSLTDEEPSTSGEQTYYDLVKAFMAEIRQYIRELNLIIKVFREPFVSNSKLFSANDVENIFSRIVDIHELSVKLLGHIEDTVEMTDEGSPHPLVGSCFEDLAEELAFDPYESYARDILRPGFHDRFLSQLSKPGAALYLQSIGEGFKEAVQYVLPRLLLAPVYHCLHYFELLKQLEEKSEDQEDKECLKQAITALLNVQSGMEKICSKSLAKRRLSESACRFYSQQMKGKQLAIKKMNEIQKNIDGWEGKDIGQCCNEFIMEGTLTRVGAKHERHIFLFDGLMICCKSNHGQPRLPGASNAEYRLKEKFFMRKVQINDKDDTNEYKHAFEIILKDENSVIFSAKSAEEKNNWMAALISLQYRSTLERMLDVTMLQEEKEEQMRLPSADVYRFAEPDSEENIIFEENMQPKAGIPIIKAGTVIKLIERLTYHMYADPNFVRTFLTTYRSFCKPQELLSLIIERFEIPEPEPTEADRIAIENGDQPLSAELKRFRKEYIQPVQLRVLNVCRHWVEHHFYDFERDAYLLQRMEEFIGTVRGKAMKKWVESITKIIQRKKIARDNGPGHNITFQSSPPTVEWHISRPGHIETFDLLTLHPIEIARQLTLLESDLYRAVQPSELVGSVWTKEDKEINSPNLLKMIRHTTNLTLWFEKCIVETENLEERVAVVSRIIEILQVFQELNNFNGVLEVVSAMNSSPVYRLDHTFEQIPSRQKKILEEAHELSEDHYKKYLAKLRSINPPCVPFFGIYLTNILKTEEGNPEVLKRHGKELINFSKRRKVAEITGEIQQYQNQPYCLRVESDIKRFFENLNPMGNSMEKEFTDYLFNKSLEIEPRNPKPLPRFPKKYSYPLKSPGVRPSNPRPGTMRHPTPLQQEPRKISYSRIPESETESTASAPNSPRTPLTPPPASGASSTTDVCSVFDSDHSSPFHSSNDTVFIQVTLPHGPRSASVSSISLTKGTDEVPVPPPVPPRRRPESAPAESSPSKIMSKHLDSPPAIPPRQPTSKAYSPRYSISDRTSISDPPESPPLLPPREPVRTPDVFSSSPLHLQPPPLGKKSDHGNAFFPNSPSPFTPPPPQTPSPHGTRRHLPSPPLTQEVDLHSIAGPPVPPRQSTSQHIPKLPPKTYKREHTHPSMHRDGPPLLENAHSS
Cytochrome P450 2C9, sequence (P11712 whole entry): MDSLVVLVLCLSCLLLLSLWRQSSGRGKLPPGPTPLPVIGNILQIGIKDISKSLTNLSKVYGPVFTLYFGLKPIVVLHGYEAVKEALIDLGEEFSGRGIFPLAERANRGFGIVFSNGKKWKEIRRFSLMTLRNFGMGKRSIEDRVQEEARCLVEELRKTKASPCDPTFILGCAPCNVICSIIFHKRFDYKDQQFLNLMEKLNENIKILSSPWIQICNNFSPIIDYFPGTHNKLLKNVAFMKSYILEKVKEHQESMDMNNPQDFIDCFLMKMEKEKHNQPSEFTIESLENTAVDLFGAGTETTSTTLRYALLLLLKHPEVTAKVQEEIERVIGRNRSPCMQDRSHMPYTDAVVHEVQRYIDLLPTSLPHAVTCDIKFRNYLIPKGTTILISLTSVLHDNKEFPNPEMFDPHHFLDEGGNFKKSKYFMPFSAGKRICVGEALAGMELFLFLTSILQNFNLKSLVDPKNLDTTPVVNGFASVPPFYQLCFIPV
Voltage-gated inwardly rectifying potassium channel KCNH2, sequence (Q12809 whole entry): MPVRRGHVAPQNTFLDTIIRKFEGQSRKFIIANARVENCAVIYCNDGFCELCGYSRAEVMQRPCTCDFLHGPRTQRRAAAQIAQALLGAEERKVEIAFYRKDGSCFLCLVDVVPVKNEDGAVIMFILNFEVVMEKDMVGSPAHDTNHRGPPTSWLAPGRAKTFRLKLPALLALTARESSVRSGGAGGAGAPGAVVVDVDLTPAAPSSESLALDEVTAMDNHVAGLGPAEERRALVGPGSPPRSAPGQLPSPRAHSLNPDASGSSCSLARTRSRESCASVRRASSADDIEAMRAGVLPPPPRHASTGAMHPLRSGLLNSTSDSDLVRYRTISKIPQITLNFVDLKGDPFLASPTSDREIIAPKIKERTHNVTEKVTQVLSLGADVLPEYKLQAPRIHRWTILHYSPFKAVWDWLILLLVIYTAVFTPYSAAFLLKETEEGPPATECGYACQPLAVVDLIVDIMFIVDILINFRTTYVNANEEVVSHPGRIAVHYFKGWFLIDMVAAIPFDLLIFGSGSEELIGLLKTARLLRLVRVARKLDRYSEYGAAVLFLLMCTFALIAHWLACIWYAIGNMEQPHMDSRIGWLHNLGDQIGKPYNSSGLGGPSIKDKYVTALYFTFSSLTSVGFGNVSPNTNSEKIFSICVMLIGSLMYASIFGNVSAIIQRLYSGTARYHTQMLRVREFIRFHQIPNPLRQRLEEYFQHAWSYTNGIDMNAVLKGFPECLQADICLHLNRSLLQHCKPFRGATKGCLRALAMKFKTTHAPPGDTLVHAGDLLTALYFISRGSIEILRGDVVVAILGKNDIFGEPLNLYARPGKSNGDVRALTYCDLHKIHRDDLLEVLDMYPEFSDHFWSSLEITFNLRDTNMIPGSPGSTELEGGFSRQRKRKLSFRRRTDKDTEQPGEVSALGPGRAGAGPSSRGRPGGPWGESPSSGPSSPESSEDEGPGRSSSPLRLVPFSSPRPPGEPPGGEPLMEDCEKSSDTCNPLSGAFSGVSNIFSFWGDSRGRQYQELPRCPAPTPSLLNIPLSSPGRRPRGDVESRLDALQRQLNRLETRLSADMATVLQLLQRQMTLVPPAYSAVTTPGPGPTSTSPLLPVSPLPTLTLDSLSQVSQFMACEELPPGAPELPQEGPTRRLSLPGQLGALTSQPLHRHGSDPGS
Cytochrome P450 3A4, sequence (P08684 whole entry): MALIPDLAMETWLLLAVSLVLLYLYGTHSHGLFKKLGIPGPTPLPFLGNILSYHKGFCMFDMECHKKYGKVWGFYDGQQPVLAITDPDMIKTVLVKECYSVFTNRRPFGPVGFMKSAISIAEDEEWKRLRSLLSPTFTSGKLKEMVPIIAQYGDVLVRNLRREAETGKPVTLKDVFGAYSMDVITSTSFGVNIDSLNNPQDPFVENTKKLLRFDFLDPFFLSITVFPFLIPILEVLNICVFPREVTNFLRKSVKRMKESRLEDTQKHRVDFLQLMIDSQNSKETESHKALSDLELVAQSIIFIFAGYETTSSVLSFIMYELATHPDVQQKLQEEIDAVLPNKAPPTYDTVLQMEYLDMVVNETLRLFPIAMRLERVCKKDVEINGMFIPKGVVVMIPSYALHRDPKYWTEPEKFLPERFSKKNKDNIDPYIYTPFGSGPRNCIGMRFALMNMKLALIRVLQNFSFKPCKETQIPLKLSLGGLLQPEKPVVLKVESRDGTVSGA
Cytochrome P450 2D6, sequence (P10635 whole entry): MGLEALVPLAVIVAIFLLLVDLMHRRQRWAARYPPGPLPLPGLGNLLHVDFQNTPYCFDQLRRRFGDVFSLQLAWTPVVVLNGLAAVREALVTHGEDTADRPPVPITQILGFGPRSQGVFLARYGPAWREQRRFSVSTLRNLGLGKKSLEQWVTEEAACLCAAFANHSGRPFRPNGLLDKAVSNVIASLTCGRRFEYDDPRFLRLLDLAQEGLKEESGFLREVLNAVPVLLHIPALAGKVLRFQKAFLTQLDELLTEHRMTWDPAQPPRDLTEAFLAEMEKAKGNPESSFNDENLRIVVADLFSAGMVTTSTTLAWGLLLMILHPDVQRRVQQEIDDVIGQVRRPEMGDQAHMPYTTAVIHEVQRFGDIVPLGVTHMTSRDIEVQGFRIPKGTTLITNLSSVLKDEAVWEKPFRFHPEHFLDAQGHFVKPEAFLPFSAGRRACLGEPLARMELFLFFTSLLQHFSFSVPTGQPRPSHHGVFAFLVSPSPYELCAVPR
Cytochrome P450 2C19, sequence (P33261 whole entry): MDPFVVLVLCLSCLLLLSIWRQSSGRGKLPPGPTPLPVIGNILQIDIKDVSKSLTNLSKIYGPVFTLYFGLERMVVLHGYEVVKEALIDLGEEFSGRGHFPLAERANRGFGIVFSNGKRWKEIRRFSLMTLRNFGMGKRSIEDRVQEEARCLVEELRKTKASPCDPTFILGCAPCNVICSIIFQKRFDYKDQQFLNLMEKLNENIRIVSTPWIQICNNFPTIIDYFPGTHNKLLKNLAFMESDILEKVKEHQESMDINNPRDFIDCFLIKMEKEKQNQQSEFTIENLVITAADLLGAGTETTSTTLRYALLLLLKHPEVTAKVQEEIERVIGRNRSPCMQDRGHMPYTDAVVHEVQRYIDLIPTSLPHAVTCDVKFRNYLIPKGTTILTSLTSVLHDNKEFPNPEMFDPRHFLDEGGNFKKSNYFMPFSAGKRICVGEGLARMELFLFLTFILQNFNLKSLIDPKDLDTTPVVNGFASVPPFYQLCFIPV

Row | SMILES | IC50 (SOS1-KRAS) [nM] | IC50 [1] [nM] | other results
1 | C[C@@H](Nc1ccnc2cnc(N3CCN(S(C)(=O)=O)CC3)cc12)c1cccc(C(F)F)c1F | 13 | – | –
2 | C[C@@H](Nc1ccnc2cnc(O[C@H]3CCOC3)cc12)c1cccc(C(F)F)c1F | 15 | 770 | –
3 | COc1cc2nc(C)nc(N[C@H](C)c3cc(N)cc(C(F)(F)F)c3)c2cc1O[C@H]1CCOC1 | – | 299 | Activity (NCI-H358 [2]): Active; IC50 (NCI-H358 [3]): 90 nM; inhibition in vivo at 50 mg/kg (NCI-H358 [4]): 49%; Activity [5]: Non-Toxic
4 | CC(=O)N1CCC(c2cc3c(N[C@H](C)c4cccc(C(F)F)c4F)ccnc3cn2)C1 (some centres undefined) | 22 | 167 | –
5 | COc1cc2nccc(N[C@H](C)c3cccc(C(F)F)c3F)c2cc1O[C@H]1CCN(C)C1 | 15 | 295 | –
6 | C[C@@H](Nc1ccnc2cnc(N3CCC(O)CC3)cc12)c1cccc(C(F)F)c1F | 8.5 | 156 | –
7 | COc1cc2nccc(N[C@H](C)c3cccc(C(F)F)c3F)c2cc1N1CCS(=O)(=O)CC1 | 8.6 | 17 | half-life [6]: 1.75 h; AUC at 24 h [7]: 29 ng·h/mL; Cmax [8]: 10 ng/mL; clearance [9]: 127 mL/min/kg; bioavailability [10]: 5%
8 | COc1cc2nccc(N[C@H](C)c3cccc(C(F)F)c3F)c2cc1C1CCNCC1 | 14 | 798 | –
9 | COc1cc2nccc(N[C@H](C)c3cccc(C(F)F)c3F)c2cc1C1CC1 | 23 | 1070 | –
10 | COc1cc2nccc(N[C@H](C)c3cccc(C(F)F)c3F)c2cc1OC1CCNCC1 | 13 | 1070 | –
11 | COc1cc2nccc(N[C@H](C)c3cccc(C(F)F)c3F)c2cc1O[C@H]1CCN(C(=O)C2CC2)C1 | 10 | 92 | –
12 | COc1cc2nccc(N[C@H](C)c3cccc(C(F)F)c3F)c2cc1N1CCN(C(C)=O)CC1 | 8.8 | 30 | –
13 | C[C@@H](Nc1ccnc2cnc(N3CCOCC3)cc12)c1cccc(C(F)F)c1F | 7 | 349 | –
14 | CC(=O)N1CCN(c2cc3c(N[C@H](C)c4cccc(C(F)F)c4F)ccnc3cn2)CC1 | 5.8 | 54 | half-life [6]: 1.53 h; IC50 (NCI-H358 [3]): 322 nM; IC50 (Cytochrome P450 2C19): 3160 nM; fraction unbound at 4 h [11]: 0.0481; Drug uptake [12]: Active; IC50 [13]: 2450 nM; AUC at 24 h [7]: 1950 ng·h/mL; fraction unbound at 4 h [14]: 0.0545; IC50 (Cytochrome P450 2C9): 5690 nM; IC50 (Cytochrome P450 3A4): > 50000 nM; IC50 (Cytochrome P450 2D6): 11100 nM; fraction unbound at 4 h [15]: 0.0529; Cmax [8]: 714 ng/mL; inhibition in vivo at 50 mg/kg (NCI-H358 [4]): 76%; clearance [9]: 35 mL/min/kg; bioavailability [10]: 81%; Activity (NCI-H358 [16]): Active; IC50 (Cytochrome P450 1A2): 17500 nM; fraction unbound at 4 h [17]: 0.0675
15 | COc1cc2nccc(N[C@H](C)c3cccc(C(F)F)c3F)c2cc1O[C@H]1CCOC1 | 6.7 | 212 | –
16 | COc1cc2nccc(N[C@H](C)c3cccc(C(F)F)c3F)c2cc1O[C@H]1CCN(C(C)=O)C1 | 3.8 | 45 | half-life [6]: 0.45 h; AUC at 24 h [7]: 152 ng·h/mL; Cmax [8]: 77 ng/mL; clearance [9]: 107 mL/min/kg; bioavailability [10]: 19%
17 | CC(=O)N1CCC(c2cc3c(N[C@H](C)c4cccc(C(F)F)c4F)ccnc3cn2)CC1 | 9.7 | 77 | half-life [6]: 0.88 h; AUC at 24 h [7]: 578 ng·h/mL; Cmax [8]: 424 ng/mL; clearance [9]: 40 mL/min/kg; bioavailability [10]: 25%
18 | COc1cc2nccc(N[C@H](C)c3cccc(C(F)F)c3F)c2cc1O[C@H]1CCNC1 | 6 | 497 | –
19 | CC(=O)NC1CCN(c2cc3c(N[C@H](C)c4cccc(C(F)F)c4F)ccnc3cn2)CC1 | 12 | 490 | –
20 | C[C@@H](Nc1ccnc2cnc(N3CCS(=O)(=O)CC3)cc12)c1cccc(C(F)F)c1F | 5.2 | 56 | half-life [6]: 1.18 h; AUC at 24 h [7]: 406 ng·h/mL; Cmax [8]: 136 ng/mL; clearance [9]: 67 mL/min/kg; bioavailability [10]: 36%
21 | COc1cc2nccc(N[C@H](C)c3cccc(C(F)F)c3F)c2cc1O[C@H]1CCN(C(=O)C2CCOCC2)C1 | 13 | 73 | –
22 | COc1cc2nccc(N[C@H](C)c3cccc(C(F)F)c3F)c2cc1OC | 11 | 548 | –
23 | COc1cc2nccc(N[C@H](C)c3cccc(C(F)F)c3F)c2cc1C1CCN(C(C)=O)CC1 | 11 | 1030 | –
24 | C[C@@H](Nc1ccnc2cnc(N3CCN(C)C(=O)C3)cc12)c1cccc(C(F)F)c1F | 6.9 | 130 | –

Source: ChEMBL document CHEMBL5532737, “Lead Identification of Novel Naphthyridine Derivatives as Potent SOS1 Inhibitors” (ACS Med Chem Lett, 2024)
